ChEMBL document CHEMBL1138530 (Antimicrob Agents Chemother, 2007)
Converted amounts (≈) assume the structure as drawn.

Columns and labels:
[1] = test system: Human immunodeficiency virus 1; experiment: Antiviral activity against HIV1 assessed as inhibition of release of CA/p24 from CA-SP1/p25 at 37.8 nM by MAGI assay; type: functional; details: Human immunodeficiency virus 1, MAGI
Homo sapiens [2] = experiment: Toxicity in HIV1 infected human assessed as incidence of adverse effect at 75 to 250 mg, po; type: organism-based; details: in vivo
Summary of the method: (§1)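 Safety monitoring of HIV-infected adults given a single oral dose or placebo (randomized, double-blind, six per cohort), followed to day 24 for adverse events, serious adverse events and deaths.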

Homo sapiens [3] = experiment: Effect of CD4 cell count in HIV1 infected human at 75 mg, po after 10 days; type: functional
Summary of the method: (§2)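 CD4 cell count change from baseline 10 days after a single oral dose in HIV-infected adults (baseline CD4 >200 cells/mm3), six per cohort, placebo-controlled double-blind design; tested by dose and over time.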

Homo sapiens [4] = experiment: Effect of CD4 cell count in HIV1 infected human at 150 mg, po after 10 days; type: functional; summary of the method: as §2
Homo sapiens [5] = experiment: Effect of CD4 cell count in HIV1 infected human at 250 mg, po after 10 days; type: functional; summary of the method: as §2
[6] = test system: Human immunodeficiency virus 1; experiment: Antiviral activity against HIV1 infected in human assessed as logarithmic reduction in HIV RNA copies at 75 mg, po relative to baseline; type: functional
Summary of the method: (§3)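 Randomized, double-blind, placebo-controlled single oral dose in HIV-infected adults (CD4 >200 cells/mm3, viral load 5,000–250,000 copies/ml, off therapy ≥4 weeks), six per cohort. Plasma HIV RNA at screening, predose, 6–48 h and days 3–24; maximum observed log10 drop from baseline per patient, averaged by dose, compared by ANOVA.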

[7] = test system: Human immunodeficiency virus 1; experiment: Antiviral activity against HIV1 infected in human assessed as logarithmic reduction in HIV RNA copies at 150 mg, po relative to baseline; type: functional; summary of the method: as §3
[8] = test system: Human immunodeficiency virus 1; experiment: Antiviral activity against HIV1 infected in human assessed as logarithmic reduction in HIV RNA copies at 250 mg, po relative to baseline; type: functional; summary of the method: as §3
Homo sapiens [9] = experiment: Distributional clearance in HIV1 infected human at 75 mg, po; type: ADME, organism-based; details: in vivo
Summary of the method: (§4)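 Single oral dose to HIV-infected adults, six per cohort; plasma sampled 0–48 h and days 3–24. Heparinized plasma, internal-standard spiked, acetonitrile-precipitated, assayed by reverse-phase LC-MS/MS (MRM 583.3→455.2); ranges 20.0–16,000 ng/ml (75 mg) or 100–60,000 ng/ml (150, 250 mg). Oral two-compartment linear model with absorption lag fit by maximum likelihood then Bayesian estimation.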

Homo sapiens [10] = experiment: Distributional clearance in HIV1 infected human at 150 mg, po; type: ADME, organism-based; details: in vivo; summary of the method: as §4
Homo sapiens [11] = experiment: Distributional clearance in HIV1 infected human at 250 mg, po; type: ADME, organism-based; details: in vivo; summary of the method: as §4
[12] = Apparent oral clearance in HIV1 infected human at 75 mg, po; type: ADME, organism-based; details: in vivo; summary of the method: as §4
[13] = Apparent oral clearance in HIV1 infected human at 150 mg, po; type: ADME, organism-based; details: in vivo; summary of the method: as §4
[14] = Apparent oral clearance in HIV1 infected human at 250 mg, po; type: ADME, organism-based; details: in vivo; summary of the method: as §4
Homo sapiens [15] = experiment: Tlag in HIV1 infected human at 75 mg, po; type: ADME, organism-based; details: in vivo; summary of the method: as §4
Homo sapiens [16] = experiment: Tlag in HIV1 infected human at 150 mg, po; type: ADME, organism-based; details: in vivo; summary of the method: as §4
Homo sapiens [17] = experiment: Tlag in HIV1 infected human at 250 mg, po; type: ADME, organism-based; details: in vivo; summary of the method: as §4
[18] = Half life in HIV1 infected human at 75 mg, po; type: ADME, organism-based; details: in vivo; summary of the method: as §4
[19] = Half life in HIV1 infected human at 150 mg, po; type: ADME, organism-based; details: in vivo; summary of the method: as §4
[20] = Half life in HIV1 infected human at 250 mg, po; type: ADME, organism-based; details: in vivo; summary of the method: as §4
[21] = test system: Human immunodeficiency virus 1; experiment: Antiviral activity against HIV1 infected in human assessed as death rate constant of uninfected CD4 cells at 75 mg, po; type: functional
Summary of the method: (§5)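 Randomized, double-blind, placebo-controlled trial in HIV-infected adults (CD4 >200 cells/mm3, plasma viral load 5,000–250,000 copies/ml, off antiretrovirals ≥4 weeks), six per cohort, single oral dose. Plasma drug levels measured by LC-MS/MS; HIV RNA sampled to day 24. Parameters from a viral-dynamic model (Hill-type inhibition of new CD4 infection) fit per subject by maximum likelihood then Bayesian estimation; reported as mean (%CV).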

[22] = test system: Human immunodeficiency virus 1; experiment: Antiviral activity against HIV1 infected in human assessed as death rate constant of uninfected CD4 cells at 150 mg, po; type: functional; summary of the method: as §5
[23] = test system: Human immunodeficiency virus 1; experiment: Antiviral activity against HIV1 infected in human assessed as death rate constant of uninfected CD4 cells at 250 mg, po; type: functional; summary of the method: as §5
[24] = test system: Human immunodeficiency virus 1; experiment: Antiviral activity against HIV1 infected in human assessed as rate at which virus infects CD4 cells at 75 mg, po; type: functional
Summary of the method: (§6)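 Randomized, double-blind, placebo-controlled trial; HIV-infected adults (CD4 >200 cells/mm3, plasma viral load 5,000–250,000 copies/ml, no antiretrovirals ≥4 weeks), six per cohort, single oral dose. Plasma HIV RNA sampled predose through day 24. Viral-dynamic model (uninfected/infected CD4, virus; Hill-type inhibition of new infection by plasma concentration) fit by maximum likelihood then Bayesian estimation, pharmacokinetic parameters held fixed.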

[25] = test system: Human immunodeficiency virus 1; experiment: Antiviral activity against HIV1 infected in human assessed as rate at which virus infects CD4 cells at 150 mg, po; type: functional; summary of the method: as §6
[26] = test system: Human immunodeficiency virus 1; experiment: Antiviral activity against HIV1 infected in human assessed as rate at which virus infects CD4 cells at 250 mg, po; type: functional; summary of the method: as §6
[27] = test system: Human immunodeficiency virus 1; experiment: Antiviral activity against HIV1 infected in human assessed as death rate constant of infected CD4 cells at 75 mg, po; type: functional; summary of the method: as §5
[28] = test system: Human immunodeficiency virus 1; experiment: Antiviral activity against HIV1 infected in human assessed as death rate constant of infected CD4 cells at 150 mg, po; type: functional; summary of the method: as §5
[29] = test system: Human immunodeficiency virus 1; experiment: Antiviral activity against HIV1 infected in human assessed as death rate constant of infected CD4 cells at 250 mg, po; type: functional; summary of the method: as §5
[30] = test system: Human immunodeficiency virus 1; experiment: Antiviral activity against HIV1 infected in human assessed as clearance rate of virions at 75 mg, po; type: functional; summary of the method: as §6
[31] = test system: Human immunodeficiency virus 1; experiment: Antiviral activity against HIV1 infected in human assessed as clearance rate of virions at 150 mg, po; type: functional; summary of the method: as §6
[32] = test system: Human immunodeficiency virus 1; experiment: Antiviral activity against HIV1 infected in human assessed as clearance rate of virions at 250 mg, po; type: functional; summary of the method: as §6
[33] = test system: Human immunodeficiency virus 1; experiment: Antiviral activity against HIV1 infected in human assessed as number of new virions produced by infected CD4 cell at 75 mg, po; type: functional; summary of the method: as §6
[34] = test system: Human immunodeficiency virus 1; experiment: Antiviral activity against HIV1 infected in human assessed as number of new virions produced by infected CD4 cell at 150 mg, po; type: functional; summary of the method: as §6
[35] = test system: Human immunodeficiency virus 1; experiment: Antiviral activity against HIV1 infected in human assessed as number of new virions produced by infected CD4 cells at 250 mg, po; type: functional; summary of the method: as §6
[36] = test system: Human immunodeficiency virus 1; experiment: Antiviral activity against HIV1 infected in human assessed as inhibition of viral replication at 75 mg, po; type: functional, organism-based; summary of the method: as §6
[37] = test system: Human immunodeficiency virus 1; experiment: Antiviral activity against HIV1 infected in human assessed as inhibition of viral replication at 150 mg, po; type: functional, organism-based; summary of the method: as §6
[38] = test system: Human immunodeficiency virus 1; experiment: Antiviral activity against HIV1 infected in human assessed as inhibition of viral replication at 250 mg, po; type: functional, organism-based; summary of the method: as §6
[39] = test system: Human immunodeficiency virus 1; experiment: Antiviral activity against HIV1 infected in human assessed as maximum rate of viral replication measured as logarithmic viral copies at 75 mg, po; type: functional; summary of the method: as §6
[40] = test system: Human immunodeficiency virus 1; experiment: Antiviral activity against HIV1 infected in human assessed as maximum rate of viral replication measured as logarithmic viral copies at 150 mg, po; type: functional; summary of the method: as §6
[41] = test system: Human immunodeficiency virus 1; experiment: Antiviral activity against HIV1 infected in human assessed as maximum rate of viral replication measured as logarithmic viral copies at 250 mg, po; type: functional; summary of the method: as §6
[42] = test system: Human immunodeficiency virus 1; experiment: Antiviral activity against HIV1 infected in human assessed as growth/production of uninfected CD4 cells at 75 mg, po; type: functional; summary of the method: as §6
[43] = test system: Human immunodeficiency virus 1; experiment: Antiviral activity against HIV1 infected in human assessed as growth/production of uninfected CD4 cells at 150 mg, po; type: functional; summary of the method: as §6
[44] = test system: Human immunodeficiency virus 1; experiment: Antiviral activity against HIV1 infected in human assessed as growth/production of uninfected CD4 cells at 250 mg, po; type: functional; summary of the method: as §6
[45] = Half life in po dosed human; type: ADME, organism-based; details: in vivo
Homo sapiens [46] = experiment: Toxicity in HIV1 infected human assessed as mortality at 75 to 250 mg, po; type: organism-based; details: in vivo; summary of the method: as §1
Plasma = experiment: Stability in human plasma; type: ADME, cell-free

In the case of `C=C(C)[C@@H]1CC[C@]2(C(=O)O)CC[C@]3(C)[C@H](CC[C@@H]4[C@@]5(C)CC[C@H](OC(=O)CC(C)(C)C(=O)O)C(C)(C)[C@@H]5CC[C@]43C)[C@@H]12` [BEVIRIMAT], the inhibition at 0.0378 µM [1] is reported as 90%, the Activity (Homo sapiens [2]) is reported as “Non-toxic” and the Activity (Homo sapiens [3]) is reported as -15. The Activity (Homo sapiens [4]) was 121, the Activity (Homo sapiens [5]) was 104 and the Activity [6] was -0.14 mL⁻¹. It also gave an Activity [7] of -0.47 mL⁻¹, an Activity [8] of -0.46 mL⁻¹ and a CLd (Homo sapiens [9]) of 0.48 L/h. For the same compound, the CLd (Homo sapiens [10]) was 0.48 L/h, the CLd (Homo sapiens [11]) was 0.45 L/h and the CL/F [12] was 2.83 mL/min. For the same compound, the CL/F [13] was 2.67 mL/min, the CL/F [14] was 2.83 mL/min and the Tlag (Homo sapiens [15]) was 0.18 h. The Tlag (Homo sapiens [16]) was 0.2 h, the Tlag (Homo sapiens [17]) was 0.15 h and the half-life [18] was 2.66 days. The half-life [19] was 2.3 days, the half-life [20] was 2.59 days and the Activity [21] was 0.0031 h⁻¹. It also gave an Activity [22] of 0.0012 h⁻¹, an Activity [23] of 0.0016 h⁻¹ and an Activity [24] of 0.14 h⁻¹. It also gave an Activity [25] of 0.028 h⁻¹, an Activity [26] of 0.0349 h⁻¹ and an Activity [27] of 0.013 h⁻¹. It also gave an Activity [28] of 0.017 h⁻¹, an Activity [29] of 0.007 h⁻¹ and an Activity [30] of 0.008 h⁻¹. It also gave an Activity [31] of 0.071 h⁻¹, an Activity [32] of 0.024 h⁻¹ and an Activity [33] of 137.8. For the same compound, the Activity [34] was 126, the Activity [35] was 80.2 and the EC50 [36] was 1.19 ng/mL (≈ 2.03 nM). It also gave an EC50 [37] of 0.35 ng/mL (≈ 0.598 nM), an EC50 [38] of 0.55 ng/mL (≈ 0.94 nM) and an Activity [39] of 5.13 mL⁻¹. The Activity [40] was 4.59 mL⁻¹, the Activity [41] was 4.46 mL⁻¹ and the Activity [42] was 320.7 mL/h. The Activity [43] was 1340 mL/h, the Activity [44] was 1856.6 mL/h and the half-life [45] was 2.29 days. For the same compound, the Activity (Homo sapiens [46]) was “Non-toxic” and the Stability (Plasma) was 95 days.
